A word on the IC50: it is the concentration needed to halve the response being measured. As usually defined, the half-life is how long it takes for the measured level to halve. Usually Kd stands for the free concentration of one partner at which half of the binding sites on the other are occupied at equilibrium, for simple one-to-one binding. Low readings indicate a tighter complex, high ones a looser complex.

Data on 6 compounds can be found in ChEMBL document CHEMBL1133445, “Nonpeptide alpha(v)beta(3) antagonists. 1. Transformation of a potent, integrin-selective alpha(IIb)beta(3) antagonist into a potent alpha(v)beta(3) antagonist” (J Med Chem, 2000).

The species entered for data set [1] is Rattus norvegicus. As to the kind of experiment: In vitro inhibition of rat osteoclast-mediated bone resorption (BONE RES).
The species entered for another data set is Homo sapiens. Briefly: In vitro inhibition of the rate of ADP-stimulated human gel-filtered platelet aggregation (PLAGGIN). It is filed as functional. A digest of the protocol: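 Gel-filtered human platelets at 2×10^8/mL with 0.1 mg/mL human fibrinogen and 1 mM CaCl2. Light-transmittance aggregometry at 37 °C, with aggregation started by 10 μM ADP in the presence of test compound or vehicle.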

Data set [2] concerns the target T1, Integrin alpha-V/beta-3 (Homo sapiens, UniProt P05106+P06756). Briefly: Displacement of [125I]nonpeptide ligand (compound 7) from purified human recombinant alphaV-beta3. It is filed as protein-complex assay. Summed up:
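αvβ3 purified from 293 cells overexpressing human recombinant receptor, captured on wheatgerm agglutinin scintillation proximity beads. Incubated with ~40 pM final 125I-labeled nonpeptide ligand in HEPES pH 7.5 binding buffer with Ca2+/Mg2+, overnight at 4 °C with rocking. Nonspecific binding with 1 μM final cold ligand. Counted by scintillation; IC50 derived. Error given as SD.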
Background: Displacement assays read how much labelled ligand stays bound in the presence of the test substance.

Data set [3] deals with T1, Integrin alpha-V/beta-3. As to the kind of experiment: Displacement of [125I]echistatin from human recombinant alpha-v beta-3 receptor. It is filed as protein-complex assay. Summed up:
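Cell extracts of HEK 293 stably transfected with human αvβ3 (~10 × 10^6 receptors/cell) incubated with 30 pM 125I-echistatin in Tris-HCl pH 7.8 buffer with NaCl, Ca/Mg and 0.1% BSA. Nonspecific binding with 1 μM unlabeled echistatin. Bound ligand separated by filtration on poly(ethylenimine)-soaked filters and gamma-counted. Error given as SD.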

Data set [4] can be described thus: Half-life following a 1 mg/kg iv bolus dose to male rats (n=4). In kind it is ADME, organism-based. On the set-up: dose 1 mg/kg, route intravenous. The note with it: rat, in vivo.
In data set [5] the test system is Rattus norvegicus. Briefly: Inhibition of the increase of serum calcium levels in a dose-dependent fashion after subcutaneous infusion for 6 hr to TPTX rats at doses 0.20, 0.67, and 2 mg/kg/h. In kind it is organism-based. On the set-up: route subcutaneous. A digest of the protocol: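 Rats thyroparathyroidectomized and kept on a low-calcium diet; those with serum Ca < 8 mg/dL used. On day 3, anesthetized rats got subcutaneous infusion of vehicle or compound. Bovine PTH(1–34) at 0.03 nmol/h by osmotic minipump started 30 min later. Serum calcium measured at baseline and at the 4–6 h endpoint. Plasma drug levels measured by the echistatin binding bioassay.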

Data set [6] concerns the target T1, Integrin alpha-V/beta-3. Briefly: Dissociation constant of radiolabeled compound binding to alpha-v-beta-3. It is filed as protein-complex assay.

T1 sequence (P05106 27-788 limits assumed): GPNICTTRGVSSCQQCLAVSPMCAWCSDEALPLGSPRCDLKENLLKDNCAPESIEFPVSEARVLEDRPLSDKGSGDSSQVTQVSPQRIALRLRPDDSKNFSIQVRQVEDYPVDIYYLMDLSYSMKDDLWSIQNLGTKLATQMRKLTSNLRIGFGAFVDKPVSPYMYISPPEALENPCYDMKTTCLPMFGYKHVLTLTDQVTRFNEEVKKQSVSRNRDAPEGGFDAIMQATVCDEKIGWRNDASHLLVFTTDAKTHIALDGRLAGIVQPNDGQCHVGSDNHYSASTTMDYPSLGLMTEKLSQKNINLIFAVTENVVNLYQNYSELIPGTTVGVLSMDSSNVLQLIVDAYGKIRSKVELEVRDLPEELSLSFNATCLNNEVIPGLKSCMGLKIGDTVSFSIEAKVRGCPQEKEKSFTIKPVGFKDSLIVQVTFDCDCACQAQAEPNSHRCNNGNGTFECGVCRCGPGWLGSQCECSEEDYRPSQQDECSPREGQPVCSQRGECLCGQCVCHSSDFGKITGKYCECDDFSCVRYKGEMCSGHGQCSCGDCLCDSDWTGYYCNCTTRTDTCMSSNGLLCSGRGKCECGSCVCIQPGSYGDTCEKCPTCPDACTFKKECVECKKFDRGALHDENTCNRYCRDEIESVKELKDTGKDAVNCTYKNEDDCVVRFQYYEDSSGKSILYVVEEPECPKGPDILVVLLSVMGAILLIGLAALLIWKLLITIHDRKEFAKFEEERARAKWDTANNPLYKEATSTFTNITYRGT
T1 sequence (P06756 31-889 limits assumed): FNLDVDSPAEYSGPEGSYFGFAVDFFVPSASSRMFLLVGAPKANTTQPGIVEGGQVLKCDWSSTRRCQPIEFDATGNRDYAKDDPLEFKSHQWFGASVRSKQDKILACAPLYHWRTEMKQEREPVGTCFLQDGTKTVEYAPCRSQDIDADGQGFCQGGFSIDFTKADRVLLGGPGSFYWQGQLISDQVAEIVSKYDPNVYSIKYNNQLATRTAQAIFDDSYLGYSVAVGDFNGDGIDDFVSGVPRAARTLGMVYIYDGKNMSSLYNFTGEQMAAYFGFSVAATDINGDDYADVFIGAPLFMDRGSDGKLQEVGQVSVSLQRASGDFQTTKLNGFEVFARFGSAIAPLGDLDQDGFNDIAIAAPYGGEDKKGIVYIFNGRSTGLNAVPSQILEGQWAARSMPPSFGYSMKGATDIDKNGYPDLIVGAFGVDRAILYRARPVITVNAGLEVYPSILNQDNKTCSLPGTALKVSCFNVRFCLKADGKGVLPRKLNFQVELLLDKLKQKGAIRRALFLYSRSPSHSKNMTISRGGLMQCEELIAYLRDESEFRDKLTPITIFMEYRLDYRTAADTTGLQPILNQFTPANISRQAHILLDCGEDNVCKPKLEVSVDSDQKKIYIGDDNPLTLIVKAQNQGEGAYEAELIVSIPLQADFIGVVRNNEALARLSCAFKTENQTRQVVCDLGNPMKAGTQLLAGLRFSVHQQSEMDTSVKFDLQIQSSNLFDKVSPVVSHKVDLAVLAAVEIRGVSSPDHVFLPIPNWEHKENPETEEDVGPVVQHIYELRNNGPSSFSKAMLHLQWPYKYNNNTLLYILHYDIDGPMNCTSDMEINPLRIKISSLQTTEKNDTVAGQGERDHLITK
T1 sequence (P06756 891-1048 limits assumed): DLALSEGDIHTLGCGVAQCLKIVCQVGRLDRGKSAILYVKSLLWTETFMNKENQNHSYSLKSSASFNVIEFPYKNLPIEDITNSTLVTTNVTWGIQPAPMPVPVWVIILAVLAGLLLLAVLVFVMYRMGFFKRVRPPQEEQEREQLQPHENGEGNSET

`O=C(NC[C@H](NS(=O)(=O)c1ccccc1)C(=O)O)c1ccc(OCCNC2=NCCCN2)cc1`: the IC50 in the data set filed under Rattus norvegicus [1] was 46 nM; in the data set filed under Homo sapiens, 44 nM; at Integrin alpha-V/beta-3 [2] it was 0.93 nM; at Integrin alpha-V/beta-3 [3], 0.7 nM.
Consider `O=C(NC[C@H](NS(=O)(=O)c1ccccc1)C(=O)O)c1ccc(CCc2ccc3c(n2)NCCC3)cc1`, for which the half-maximal inhibitory concentration (IC50) in the data set listed under Rattus norvegicus [1] was determined as 3 nM; in the data set listed under Homo sapiens, 260 nM; on Integrin alpha-V/beta-3 [2], 0.07 nM; on Integrin alpha-V/beta-3 [3], 0.3 nM; with Rattus norvegicus [5], 200 nM. The compound also displayed a half-life in data set [4] of under 30 min.
With `Nc1cccc(CCc2ccc(C(=O)NC[C@H](NS(=O)(=O)c3ccccc3)C(=O)O)cc2)n1`, the 50% inhibitory concentration (IC50) in the data set listed under Rattus norvegicus [1] was 8 nM; in the data set listed under Homo sapiens it was 140 nM; at Integrin alpha-V/beta-3 [2], 0.44 nM; on Integrin alpha-V/beta-3 [3], 0.4 nM.
`Nc1cccc(CCc2ccc(C(=O)NC[C@H](NS(=O)(=O)c3ccc(I)cc3)C(=O)O)cc2)n1`: the half-inhibitory concentration (IC50) in the data set listed under Homo sapiens came to 1600 nM; on Integrin alpha-V/beta-3 [2] it was 0.08 nM; on Integrin alpha-V/beta-3 [3], 0.1 nM. Besides, the equilibrium dissociation constant (Kd) at Integrin alpha-V/beta-3 [6] was determined as 0.06 nM.
For `N=C(N)NCCOc1ccc(C(=O)NC[C@H](NS(=O)(=O)c2ccccc2)C(=O)O)cc1`, the 50% inhibitory concentration (IC50) in the data set listed under Rattus norvegicus [1] amounted to 300 nM; in the data set listed under Homo sapiens, 17 nM; at Integrin alpha-V/beta-3 [2] it was 10.7 nM; at Integrin alpha-V/beta-3 [3] it was 1.8 nM.
On to `O=C(NC[C@H](NS(=O)(=O)c1ccccc1)C(=O)O)c1ccc(OCCC2CCNCC2)cc1`, for which the IC50 was 10 nM in the data set filed under Homo sapiens, over 1000 nM at Integrin alpha-V/beta-3 [2] and over 1000 nM at Integrin alpha-V/beta-3 [3].
